Source: ChEMBL document CHEMBL3621120, “Discovery of ((4-(5-(Cyclopropylcarbamoyl)-2-methylphenylamino)-5-methylpyrrolo[1,2-f][1,2,4]triazine-6-carbonyl)(propyl)carbamoyloxy)methyl-2-(4-(phosphonooxy)phenyl)acetate (BMS-751324), a Clinical Prodrug of p38α MAP Kinase Inhibitor” (J Med Chem, 2015)
Converted amounts (≈) assume the structure as drawn.

Legend:
Cynomolgus monkey [1] = assay: Cmax in cynomolgus monkey assessed as plasma BMS-582949 level at 30 mg/kg, po dose equivalent to BMS-582949 after 24 hrs by LC/MS/MS method; format: ADME, organism-based, Macaca fascicularis; parameters: dose 30 mg/kg, route oral; details: in vivo
Outline: (§1)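 Three overnight-fasted male cynomolgus monkeys (4.2-5.2 kg) given prodrug by oral gavage at 10 or 30 mg/kg, 5 mL/kg methocel suspension, one-week washout between doses. Femoral artery blood pre-dose and 0.25-24 h post-dose; plasma (centrifuged 4 °C) stored -20 °C and analysed by LC/MS/MS for parent.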

[2] = Stability in pH 7.4 solution assessed as half-life at 37 degC; format: physicochemical
[3] = Solubility of the compound in pH 6.7 solution at room temperature; format: physicochemical
Cynomolgus monkey [4] = assay: AUC in cynomolgus monkey assessed as plasma BMS-582949 level at 30 mg/kg, po dose equivalent to BMS-582949 after 24 hrs by LC/MS/MS method; format: ADME, organism-based, Macaca fascicularis; parameters: time < 24 hr, dose 30 mg/kg, route oral; details: in vivo; outline: as §1
Rattus norvegicus [5] = assay: Cmax in Sprague-Dawley rat assessed as plasma BMS-582949 level at 1 mg/kg, po dose equivalent to BMS-582949 after 24 hrs by LC/MS/MS method; format: ADME, organism-based; parameters: dose 1 mg/kg, route oral; details: in vivo
Liver carboxylesterase = molecular target: T1, Liver carboxylesterase (Sus scrofa, UniProt Q29550); assay: Stability assessed as porcine liver esterase-mediated drug degradation by measuring compound remaining level in pH 7.4 potassium phosphate buffer at 10 uM incubated for 1 hr by LC/MS/MS; format: ADME, tissue-based; details: pig, read-out: Stability
T1 sequence (Q29550 whole entry): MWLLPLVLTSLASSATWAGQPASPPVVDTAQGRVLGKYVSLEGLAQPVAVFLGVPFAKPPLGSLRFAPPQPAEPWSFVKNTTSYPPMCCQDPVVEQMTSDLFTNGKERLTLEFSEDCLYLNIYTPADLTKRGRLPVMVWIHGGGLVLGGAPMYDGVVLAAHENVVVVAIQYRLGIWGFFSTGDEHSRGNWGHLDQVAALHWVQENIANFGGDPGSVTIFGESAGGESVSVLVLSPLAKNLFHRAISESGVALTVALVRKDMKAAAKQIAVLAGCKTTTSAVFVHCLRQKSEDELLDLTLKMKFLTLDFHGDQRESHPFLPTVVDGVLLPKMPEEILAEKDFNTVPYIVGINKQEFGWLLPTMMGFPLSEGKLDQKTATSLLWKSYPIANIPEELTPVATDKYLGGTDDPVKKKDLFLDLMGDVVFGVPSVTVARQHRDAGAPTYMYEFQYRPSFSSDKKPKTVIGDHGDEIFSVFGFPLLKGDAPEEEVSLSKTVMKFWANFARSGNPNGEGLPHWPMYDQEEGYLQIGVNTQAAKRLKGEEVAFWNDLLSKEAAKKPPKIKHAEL
Outline: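 Porcine liver esterase with substrate at 10 µM in 89 mM potassium phosphate pH 7.4, 37 °C. Reaction started by adding compound. Aliquots taken at 0, 15, 30 and 60 min and quenched with acetonitrile. After centrifugation at 4 °C, percent remaining quantified by LC/MS/MS.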

Rattus norvegicus [6] = assay: Inhibition of paw swelling in Lewis rat adjuvant arthritis model assessed as reduction in hind paw volume at 1 mg/kg, po bid dose equivalent to BMS-582949 beginning on day 11 post adjuvant challenge by volume displacement plethysmometry method relative to control; format: functional; details: 264 h
Outline: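 Male Lewis rats given complete Freund's adjuvant on day 1; from day 11 compounds dosed orally BID in 0.5 mL vehicle (prodrug as aqueous suspension in 0.75% Methocel, 0.1% Tween 80; parent in PEG 300). Paw volume measured 3 times per week for rest of study; paw swelling inhibition reported.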

Rattus norvegicus [7] = assay: AUC in Sprague-Dawley rat assessed as plasma BMS-582949 level at 100 mg/kg, po dose equivalent to BMS-582949 after 24 hrs by LC/MS/MS method; format: ADME, organism-based; parameters: time < 24 hr, dose 100 mg/kg, route oral; details: in vivo
Rattus norvegicus [8] = assay: Bioavailability in Sprague-Dawley rat assessed as plasma BMS-582949 level at 1 mg/kg, po dose equivalent to BMS-582949 after 24 hrs by LC/MS/MS method; format: ADME, organism-based; details: in vivo
[9] = molecular target: T2, Alkaline phosphatase, placental type (Homo sapiens, UniProt P05187); assay: Stability assessed as human placental ALP-mediated drug degradation by measuring compound remaining level in pH 7.5 tris buffer at 10 uM incubated for 0.25 hrs by LC/MS/MS method; format: ADME; details: read-out: Stability
Outline: (§2)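 Human placental alkaline phosphatase (1 unit/mL) incubated with compound at 10 µM in 89 mM tris buffer, pH 7.5, 37 °C; reactions in triplicate started by compound addition, sampled at 0, 15, 30, 60 min. For inhibition, HALT phosphatase inhibitor cocktail (100x dilution) added before compound. Samples quenched into EDTA, acetonitrile added, centrifuged, remaining compound measured by LC/MS/MS.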

Caco-2 = assay: Drug level in apical side of human Caco2 cells incubated at 37 degC for 2 hrs; format: ADME, cell-based; details: caco-2, 2 h
Outline: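 Compounds loaded on apical side of Caco-2 monolayers and incubated at 37 °C for 2 h; prodrug, intermediate and parent measured on apical and basal sides.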

Cynomolgus monkey [10] = assay: AUC in cynomolgus monkey assessed as plasma BMS-582949 level at 10 mg/kg, po dose equivalent to BMS-582949 after 24 hrs by LC/MS/MS method; format: ADME, organism-based, Macaca fascicularis; parameters: time < 24 hr, dose 10 mg/kg, route oral; details: in vivo; outline: as §1
[11] = molecular target: T2, Alkaline phosphatase, placental type; assay: Stability assessed as human placental ALP-mediated drug degradation by measuring compound remaining level in pH 7.5 tris buffer at 10 uM incubated for 0.5 hrs by LC/MS/MS method; format: ADME; details: read-out: Stability; outline: as §2
Cynomolgus monkey [12] = assay: Bioavailability in cynomolgus monkey assessed as plasma BMS-582949 level at 30 mg/kg, po dose equivalent to BMS-582949 after 24 hrs by LC/MS/MS method; format: ADME, organism-based, Macaca fascicularis; details: in vivo; outline: as §1

T2 sequence (P05187 whole entry): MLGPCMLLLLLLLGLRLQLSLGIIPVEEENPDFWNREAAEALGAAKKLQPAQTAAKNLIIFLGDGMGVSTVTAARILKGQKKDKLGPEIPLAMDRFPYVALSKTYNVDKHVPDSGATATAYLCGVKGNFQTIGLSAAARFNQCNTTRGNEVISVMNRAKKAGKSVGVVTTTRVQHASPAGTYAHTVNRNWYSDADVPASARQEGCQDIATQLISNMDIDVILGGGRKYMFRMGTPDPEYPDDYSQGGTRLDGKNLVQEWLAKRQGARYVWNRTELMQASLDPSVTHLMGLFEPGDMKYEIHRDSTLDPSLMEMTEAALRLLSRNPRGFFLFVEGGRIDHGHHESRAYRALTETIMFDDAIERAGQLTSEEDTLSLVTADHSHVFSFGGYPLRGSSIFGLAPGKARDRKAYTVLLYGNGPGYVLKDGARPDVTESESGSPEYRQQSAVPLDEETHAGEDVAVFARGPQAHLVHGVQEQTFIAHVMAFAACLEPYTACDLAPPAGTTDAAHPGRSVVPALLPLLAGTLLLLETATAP

CCCN(C(=O)OCOC(=O)Cc1ccc(OP(=O)(O)O)cc1)C(=O)c1cn2ncnc(Nc3cc(C(=O)NC4CC4)ccc3C)c2c1C
Cmax (Cynomolgus monkey [1]): 29 µM
half-life [2]: 37 h
solubility [3]: 3030 µg/mL (≈ 4.36 mM)
AUC (Cynomolgus monkey [4]): 96 µM·h
Cmax (Rattus norvegicus [5]): 0.4 µM
remaining at 1 h, 10 µM (Liver carboxylesterase): 100%
inhibition in vivo at 1 mg/kg (Rattus norvegicus [6]): 39%
AUC (Rattus norvegicus [7]): 875 µM·h
F (Rattus norvegicus [8]): 41%
remaining at 0.25 h, 10 µM [9]: 12.5%
Drug uptake (Caco-2): Active
AUC (Cynomolgus monkey [10]): 24 µM·h
remaining at 0.5 h, 10 µM [11]: 11.1%
F (Cynomolgus monkey [12]): 69%
